# The source made the active and inactive calls. No cut-off for these calls is given here.
# Legend:
# Ca-Ski [1] = experiment: Antiproliferative activity against human CaSki cells assessed as reduction in cell viability after 24 hrs by CellTiter-Glo assay; format: functional, cell-based
# How it was run: (§1)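 ATP-based luminescent viability readout. Cells were grown in DMEM with 10% FBS, 2 mM L-glutamine and penicillin-streptomycin at 37 °C, 5% CO2. 2 × 10^4 cells/well were seeded, then exposed the next day to 0–40 μM for 24, 48 or 72 h. % viability = 100 × treated/control. IC50 was fitted from a sigmoid dose-response curve. Run at least three times in quadruplicate; mean ± SEM.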
# C-33-A [2] = experiment: Antiproliferative activity against human C33A cells assessed as reduction in cell viability after 48 hrs by CellTiter-Glo assay; format: functional, cell-based; how it was run: as §1
# SiHa [3] = experiment: Antiproliferative activity against human SiHa cells assessed as reduction in cell viability after 48 hrs by CellTiter-Glo assay; format: functional, cell-based; how it was run: as §1
# C-33-A [4] = experiment: Antiproliferative activity against human C33A cells assessed as reduction in cell viability after 72 hrs by CellTiter-Glo assay; format: functional, cell-based; how it was run: as §1
# HeLa [5] = experiment: Antiproliferative activity against human HeLa cells assessed as reduction in cell viability after 72 hrs by CellTiter-Glo assay; format: functional, cell-based; how it was run: as §1
# HeLa [6] = experiment: Inhibition of colony formation in human HeLa cells at 2 to 4 uM afer 1 week by crystal violet staining based assay; format: functional, cell-based
# How it was run: (§2)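 Cells were grown in DMEM with 10% FBS, seeded at 1 × 10^3 cells/ml in six-well plates, incubated overnight, then exposed to 2 or 4 μM at 37 °C under 5% CO2 for one week. Colonies were fixed with 4% paraformaldehyde, stained with 0.5% crystal violet and photographed.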
# SiHa [7] = experiment: Inhibition of colony formation in human SiHa cells at 2 to 4 uM afer 1 week by crystal violet staining based assay; format: functional, cell-based; how it was run: as §2
# [8] = target: Casein kinase II subunit alpha (Homo sapiens) (UniProt P68400); experiment: Inhibition of CK2alpha in human C33A cells at 2 to 4 uM after 48 hrs by Western blot analysis; format: cell-based; conditions: C-33-A
# How it was run: (§3)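 Cells were seeded at 1 × 10^6 per 100 mm dish and treated next day with 2 or 4 μM for 48 h. They were trypsinised, PBS-washed and lysed in RIPA with protease inhibitors. Equal protein was run on SDS-PAGE and transferred to PVDF. Primary antibodies were used at 1:500, with BSA 3% for blocking and antibodies for CK2α, Rb and pRb, otherwise 5% milk in TBST. HRP secondary at 1:2000, chemiluminescence detection.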
# SiHa [9] = experiment: Cell cycle arrest in human SiHa cells assessed as accumulation at G0/G1 phase at 4 uM after 72 hrs by propidium iodide staining based flow cytometric analysis (reference value: 72.8%); format: functional
# How it was run: (§4)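 Cells in DMEM/10% FBS at 37 °C, 5% CO2 were given 4 μM for 24, 48 or 72 h, with DMSO as control. After trypsinization they were fixed in chilled 70% ethanol on ice for 30 min, treated with RNase A (1 mg/mL) for 30 min at room temperature, and stained with PI (20 μg/mL). At least 10 000 events were read by flow cytometry to give sub-G1, G0/G1, S and G2/M fractions; mean ± SEM.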
# HeLa [10] = experiment: Cell cycle arrest in human HeLa cells assessed as accumulation at Sub G1 phase at 4 uM after 24 hrs by propidium iodide staining based flow cytometric analysis (reference value: 2.2%); format: functional; how it was run: as §4
# HeLa [11] = experiment: Cell cycle arrest in human HeLa cells assessed as accumulation at G0/G1 phase at 4 uM after 24 hrs by propidium iodide staining based flow cytometric analysis (reference value: 69.4%); format: functional; how it was run: as §4
# HeLa [12] = experiment: Cell cycle arrest in human HeLa cells assessed as accumulation at Sub G1 phase at 4 uM after 48 hrs by propidium iodide staining based flow cytometric analysis (reference value: 2.1%); format: functional; how it was run: as §4
# HeLa [13] = experiment: Cell cycle arrest in human HeLa cells assessed as accumulation at G2/M phase at 4 uM after 48 hrs by propidium iodide staining based flow cytometric analysis (reference value: 16.2%); format: functional
# HeLa [14] = experiment: Cell cycle arrest in human HeLa cells assessed as accumulation at G2/M phase at 4 uM after 72 hrs by propidium iodide staining based flow cytometric analysis (reference value: 12.6%); format: functional; how it was run: as §4
# Ca-Ski [15] = experiment: Cell cycle arrest in human CaSki cells assessed as accumulation at G2/M phase at 4 uM after 72 hrs by propidium iodide staining based flow cytometric analysis (reference value: 15.2%); format: functional
# C-33-A [16] = experiment: Induction of apoptosis in human C33A cells assessed as early apoptotic cells at 4 uM after 48 hrs by Annexin V-FITC/PI double staining based flow cytometric analysis (reference value: 12.9%); format: functional
# HeLa [17] = experiment: Induction of apoptosis in human HeLa cells assessed as early apoptotic cells at 4 uM after 24 hrs by Annexin V-FITC/PI double staining based flow cytometric analysis (reference value: 6.3%); format: functional
# HeLa [18] = experiment: Induction of apoptosis in human HeLa cells assessed as early apoptotic cells at 4 uM after 48 hrs by Annexin V-FITC/PI double staining based flow cytometric analysis (reference value: 10.7%); format: functional
# Ca-Ski [19] = experiment: Cell cycle arrest in human CaSki cells assessed as increase in accumulation at G0/G1 phase at 4 uM incubated for 48 hrs by propidium iodide staining based flow cytometric analysis; format: functional; how it was run: as §4
# [20] = target: T1, Homeobox protein SIX1 (Homo sapiens) (UniProt Q15475); experiment: Inhibition of SIX1 in human CaSki cells at 2 to 4 uM after 48 hrs by Western blot analysis; format: cell-based; conditions: Ca-Ski; how it was run: as §3
# T1 sequence (whole entry): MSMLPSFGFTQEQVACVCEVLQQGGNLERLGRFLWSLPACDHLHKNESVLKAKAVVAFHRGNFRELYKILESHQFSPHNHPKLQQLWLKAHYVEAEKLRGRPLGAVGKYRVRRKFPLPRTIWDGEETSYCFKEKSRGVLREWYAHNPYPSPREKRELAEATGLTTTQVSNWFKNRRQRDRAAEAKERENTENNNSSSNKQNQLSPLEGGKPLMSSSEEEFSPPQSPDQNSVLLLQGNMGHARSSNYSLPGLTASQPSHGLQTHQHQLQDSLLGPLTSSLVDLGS
# [21] = target: Casein kinase II subunit alpha (Homo sapiens) (UniProt P68400); experiment: Inhibition of CK2alpha in human SiHa cells at 2 to 4 uM after 48 hrs by Western blot analysis; format: cell-based; how it was run: as §3
# [22] = target: Casein kinase II subunit alpha (Homo sapiens) (UniProt P68400); experiment: Potency index, ratio for inhibition activity of apigenin to test compound for inhibition of CK2alpha in human HeLa cells after 48 hrs by Western blot analysis; format: cell-based
# How it was run: (§5)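 Cells plated at 1 × 10^6 per 100 mm dish and treated next day for 48 h with test compound (2 or 4 μM) or apigenin (10, 20 or 40 μM). RIPA lysates with protease inhibitors; equal protein loaded for SDS-PAGE, then PVDF transfer. Blocked in 5% milk/TBST (3% BSA for CK2α); anti-SIX1 or anti-CK2α 1:500, HRP secondary 1:2000; chemiluminescent detection.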
# [23] = target: T1, Homeobox protein SIX1 (Homo sapiens); experiment: Potency index, ratio for inhibition activity of apigenin to test compound for inhibition of SIX1 in human SiHa cells after 48 hrs by Western blot analysis; format: cell-based; how it was run: as §5
# [24] = Toxicity in po dosed rat; format: organism-based; conditions: in vivo
# Chain of Casein kinase II subunit alpha (Homo sapiens) (P68400 whole entry, looked up): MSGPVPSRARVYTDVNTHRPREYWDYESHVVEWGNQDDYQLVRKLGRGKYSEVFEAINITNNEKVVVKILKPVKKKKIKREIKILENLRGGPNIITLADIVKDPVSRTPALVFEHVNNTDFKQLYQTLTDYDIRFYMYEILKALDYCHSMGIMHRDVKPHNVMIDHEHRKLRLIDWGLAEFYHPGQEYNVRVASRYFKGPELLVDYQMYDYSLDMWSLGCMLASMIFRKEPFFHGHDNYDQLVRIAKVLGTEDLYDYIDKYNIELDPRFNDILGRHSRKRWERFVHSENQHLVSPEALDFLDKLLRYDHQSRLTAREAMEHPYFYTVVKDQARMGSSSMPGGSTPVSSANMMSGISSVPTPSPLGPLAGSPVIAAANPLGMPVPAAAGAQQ
smiles,measurement,setting,value
O[C@]12C=C(c3nccc4c3[nH]c3ccccc34)[C@@H]3CCN(CCCC/C=C\CC1)C[C@@]31C[C@@H]3/C=C\CCCCN3[C@H]12 [MANZAMINE A],IC50,Ca-Ski [1],33.6 µM
same,IC50,C-33-A [2],2.1 µM
same,IC50,SiHa [3],9.9 µM
same,IC50,C-33-A [4],1.6 µM
same,IC50,HeLa [5],5.3 µM
same,inhibition,HeLa [6],Active
same,inhibition,SiHa [7],Active
same,inhibition,[8],Active
same,Activity,SiHa [9],78.6%
same,Activity,HeLa [10],2.1%
same,Activity,HeLa [11],74.7%
same,Activity,HeLa [12],5.1%
same,Activity,HeLa [13],20.8%
same,Activity,HeLa [14],16.2%
same,Activity,Ca-Ski [15],10.2%
same,Activity,C-33-A [16],9.7%
same,Activity,HeLa [17],10.5%
same,Activity,HeLa [18],59%
same,fold change (FC),Ca-Ski [19],1.5
same,inhibition,[20],Active
same,inhibition,[21],Active
same,Ratio,[22],10
same,Ratio,[23],10
same,LD50,[24],200 to 300 mg/kg

# Source: ChEMBL document CHEMBL4602675, “The Marine Natural Product Manzamine A Inhibits Cervical Cancer by Targeting the SIX1 Protein” (J Nat Prod, 2020)
